Screening data from PubChem.
5HT1E antag – 5-HT1E (human) receptor antagonism; P28566; CHO 5-HT1E Ga15 NFAT-bla reporter, FRET, antagonist; inhibition, % at 6 µM; 65,000 compounds, 0.99% hits; AID 571;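 active = inhibition above a set limit, the mean inhibition across every tested compound plus 3 SD, cut at about 29% in these data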;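 note: signal is the 460 over 535 nm emission ratio of beta-lactamase substrate; 0% = agonist plus DMSO wells and 100% = wells without agonist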
HTR1E agonist – activates the human 5-HT1E serotonin receptor; P28566; CHO 5-HT1E Ga15 NFAT-bla reporter, FRET; 0% DMSO wells, 100% control agonist wells; activation, % at 6 µM; 65,000 compounds, 0.69% hits; AID 574;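 active = activation above a set limit, the screen-wide mean activation plus 3 SD, cut at about 8.5% in these data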;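 note: 100% = positive control agonist at 1 µM giving full maximal response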
5HT1a antag – antagonists of human 5-HT1a serotonin receptor | 62,000 compounds, 0.68% hits | CHO 5-HT1a Ga15 NFAT-bla reporter, antagonist mode | inhibition, % at 10 µM | P08908;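 active = inhibition above the mean of all tested compounds plus 3 SD, cut at about 43% in these data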;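 note: receptor stimulated by 5-CT agonist at 100 nM near EC80; beta-lactamase reporter measured by ratiometric fluorescence of a cleavable substrate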
S1P3 agonist – activates the human S1P3 receptor | S1P3 NFAT-BLA reporter cells, agonism, FRET ratio; relative to 1 µM S1P, basal subtracted | activation, % at 4.5 µM | 60,000 compounds, 0.1% hits | AID 373;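 active = activation above the screen-wide mean plus 3 SD, cut at about 4.5% in these data, passing the limit was not always enough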
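Assay system: CHO cells stably expressing human S1P3, Gα16 and NFAT-β-lactamase reporter. Timing: overnight plating, 4 h compound 37 °C, 2 h substrate RT. Signal: β-lactamase FRET emission ratio 460/535 nm. Measure: percent activation versus median 1 µM S1P response, basal-subtracted, per plate. Repeats: primary screen single test, confirmation screen in triplicate.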
5HT1a ag – agonists of human 5-HT1a serotonin receptor. CHO 5-HT1a Ga15 NFAT-bla reporter, FRET ratio; 0% basal, 100% maximal reference agonist. activation, % at 10 µM. 65,000 compounds, 0.56% hits;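 active = activation above the screen-wide mean activation plus 3 SD, cut at about 19% in these data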;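 note: 0% = DMSO wells and 100% = 5-CT at EC100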
S1P1 ag pot – activates or potentiates agonism at human S1P1 receptor; P21453; S1P1 CRE-bla cells, forskolin, beta-lactamase FRET, potentiator mode; S1P1 agonist co-added at EC20, 2 nM; 100% = saturating reference agonist, 0% = basal; activation, % at 9.5 µM; 56,000 compounds, 0.57% hits; AID 449;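 active = activation above a cutoff set at the mean activation of all tested compounds plus 3 SD, cut at about 54% in these data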;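 note: forskolin at 4 µM as EC80 and the EC20 agonist is SEW2871; 100% = SEW2871 at its EC100 plus forskolin at EC80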
Target sequence (P21453 whole entry, looked up): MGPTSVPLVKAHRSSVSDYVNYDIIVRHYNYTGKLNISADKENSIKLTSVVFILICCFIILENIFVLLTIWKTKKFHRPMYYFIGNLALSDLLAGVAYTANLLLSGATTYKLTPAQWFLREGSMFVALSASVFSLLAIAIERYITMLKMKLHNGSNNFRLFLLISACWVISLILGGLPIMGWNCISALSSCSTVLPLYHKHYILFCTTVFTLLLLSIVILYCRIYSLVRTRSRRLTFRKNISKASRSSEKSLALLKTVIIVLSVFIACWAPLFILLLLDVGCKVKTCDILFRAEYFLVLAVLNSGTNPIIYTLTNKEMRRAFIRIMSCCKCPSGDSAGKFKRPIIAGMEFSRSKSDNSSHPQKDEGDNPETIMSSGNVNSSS
Numbers without * were called inactive; / = no result shown. An excerpt weighted towards active compounds, which were near 3% of everything screened.

SMILES | 5HT1E antag | HTR1E agonist | 5HT1a antag | S1P3 agonist | 5HT1a ag | S1P1 ag pot
O=c1c2ccccc2[se]n1-c1ccccc1 | 13 | -1 | / | -3 | -2 | 1
O=c1[nH]c(=O)n(-c2cccc(Cl)c2)c(O)c1C=NCCN1CCCCC1 | 3 | 0 | / | -2 | 0 | -3
Cc1nc2cc(C(F)(F)F)ccc2n1C1CCN(Cc2nnnn2Cc2ccc3c(c2)OCO3)CC1 | 37* | 0 | 9 | 0 | 0 | 16
CCn1nc(-c2ccccc2)nc2c(=O)n(C)c(=O)nc1-2 | 101* | 2 | 85* | -2 | 9 | 73*
CCCNC(=O)c1c(N)n(Cc2ccc3c(c2)OCO3)c2nc3ccccc3nc12 | -2 | 6 | -8 | 18 | 36* | -46
CC(C)OC(=O)c1c(N)n(Cc2ccco2)c2nc3ccccc3nc12 | 29* | 0 | / | -4 | 6 | -32
CCn1c(O)c(C=NCCc2c[nH]c3ccccc23)c(=O)[nH]c1=O | 5 | 17* | 12 | -1 | 0 | -7
Cc1n[nH]c(C)c1CCN | 6 | -1 | 7 | 0 | -2 | -1
COc1ccc(Cc2nccc3cc(OC)c(OC)cc23)cc1OC | 41* | 0 | / | 2 | -3 | 8
C(#CCN1CCOCC1)COCc1ccccc1 | 13 | 7 | 15 | -1 | -1 | 4
CC(C)OCCCNC(=O)c1c(N)n(Cc2cccs2)c2nc3ccccc3nc12 | -11 | 11* | -24 | 12* | 41* | -244
COc1ccccc1N1CCN(Cc2ccc(Br)s2)CC1 | -4 | 5 | 44* | -1 | -2 | -23
COC(=O)C1C2c3ccccc3OC1(C)N=c1s/c(=C/c3cnn(C)c3)c(=O)n12 (stereo unspecified) | 0 | 0 | -8 | 0 | 1 | -1
Cc1ccc2c(c1)C1CN(C)CCC1N2C(=O)c1ccc(Br)o1 (stereo unspecified) | -5 | 0 | 60* | / | -3 | /
CN(C)c1nc(OCCNC(=O)COc2ccc(Cl)cc2Cl)nc(N2CCCCC2)n1 | 102* | 0 | -3 | 0 | -1 | /
CC(=O)c1cccc(OCC(O)CN2CC=C(c3ccccc3)CC2)c1 (stereo unspecified) | 11 | -1 | 65* | -1 | 5 | -4
CCOC(=O)c1cc2c(cn1)[nH]c1ccccc12 | 32* | -1 | / | -4 | 2 | 11
COc1ccc(C(=O)N2CCOCC2)cc1S(=O)(=O)N1CCC(C)CC1 | -2 | 0 | -8 | 0 | 40* | /
CC(=NCCO)c1c(O)n(C)c(=O)n(C)c1=O | 9 | -1 | / | -4 | 2 | -8
CN1CCN(c2nccc3c2ncn3C)CC1 | -6 | 9.8* | 1 | -1 | -2 | -25
Nc1c(C(=O)NCc2ccco2)c2nc3ccccc3nc2n1CCN1CCCCC1 | -23 | 0 | / | 11* | 6 | -123
CCCSP1(=S)NCCCO1 (stereo unspecified) | 3 | 0 | / | -4 | -1 | 17
Cc1ccc2nc3c(cc2c1)CC1(C(=O)N(C)C(=O)N(C)C1=O)C1CCCCN31 (stereo unspecified) | 8 | 1 | 2 | 0 | -3 | 0
O=C1C2CCCN2C(c2cccnc2)N1c1cccc(Cl)c1 (stereo unspecified) | 6 | 0 | -4 | 0 | -3 | 106
COc1ccc(C(=O)CN2CCOCC2)cc1F | 1 | 1 | / | -4 | 3 | 10
SMILES | 5HT1E antag | HTR1E agonist | 5HT1a antag | S1P3 agonist | 5HT1a ag | S1P1 ag pot
c1cc2n(c1)-c1c(ccc3c1OCO3)CNC2c1ccc2c(c1)OCO2 (stereo unspecified) | 11 | 0 | 36 | 0 | 0 | 25
Cc1[nH]c2c(C(F)(F)F)cccc2c1CCN | 22 | 67* | 7 | 0 | -1 | 16
O=P(c1ccccc1)(c1ccccc1)N1CCCCC1 | 5 | -1 | / | -3 | 3 | -7
CNCC(O)c1cccc(OC(=O)c2ccccc2C)c1 (stereo unspecified) | -3 | 9.4* | 0 | -1 | 3 | -3
CCc1nc(N2CCNCC2)c(C#N)c2c1CSC(C)(C)C2 | -2 | 5 | / | -1 | -2 | -16
Oc1ccc(C2NCc3ccccc3-n3cccc32)cc1Cl (stereo unspecified) | 6 | 1 | -7 | 0 | 2 | 94*
O=C1C2CCCN2C(c2cccnc2)N1c1nccs1 (stereo unspecified) | -9 | 0 | -3 | 0 | 2 | 1
COc1ccccc1/C=C1/C(=N/O)C2CCN1CC2 | -2 | 1 | 2 | 0 | 2 | /
CC[C@@H](CO)NC(=O)[C@@H]1C=C2c3cccc4c3c(cn4C)C[C@H]2N(C)C1 | -6 | 95* | / | -3 | 53* | -19
Cc1nc2cc(C(F)(F)F)ccc2n1C1CCN(Cc2nnnn2Cc2cccs2)CC1 | 9 | -1 | -14 | / | -1 | /
CCN1CC=C(c2c[nH]c3ccccc23)CC1 | -5 | 100* | -1 | -1 | -1 | 15
O=C(NC[P+](=O)O)OCc1ccccc1 | -2 | 1 | -4 | 1 | -3 | -18
COc1ccc(Cn2c(N)c(C(=O)NCc3ccco3)c3nc4ccccc4nc32)cc1OC | 19 | 2 | 33 | 4 | 3 | -125
COc1ccc(C2NCc3ccc4c(c3-n3cccc32)OCO4)cc1O (stereo unspecified) | 31* | 0 | 65* | -1 | -1 | 9
O=P(O)(O)C#Cc1ccccc1 | 0 | -1 | -9 | -2 | 0 | -2
Cc1cccc(-n2c(O)c(C=NCCCN3CCOCC3)c(=O)[nH]c2=O)c1C | 0 | 0 | 0 | 0 | -1 | 1
Cc1ccc2c(c1)[C@@H]1CN(C)CC[C@@H]1N2C(=O)Nc1cccc(C(F)(F)F)c1 | 1 | 0 | / | -5 | 0 | 8
Nc1c(C(=O)NC2CCCC2)c2nc3ccccc3nc2n1CC1CCCO1 (stereo unspecified) | -8 | 7 | -10 | 8.2* | 28* | -112
Clc1ccc2c(N3CCNCC3)ccnc2c1 | 9 | 12* | 11 | 0 | -2 | 6
CC(C)c1cccc(C(C)C)c1OCCn1ccnc1 | -2 | 0 | 2 | 0 | 0 | 0
CCCCNC(=O)c1c(N)n(CCCOC)c2nc3ccccc3nc12 | 20 | 4 | 18 | / | 17 | /
CN1C[C@H](CNC(=O)OCc2ccccc2)C[C@@H]2c3cccc4c3c(cn4C)C[C@H]21 | 9 | 22* | / | 50 | 85* | -8
COCCOC(=O)c1c(N)n(Cc2ccco2)c2nc3ccccc3nc12 | 11 | 0 | / | -3 | 2 | -25
